In ChEMBL document CHEMBL1649256, “Comparison of assessment of oxygen consumption, Etest, and CLSI M38-A2 broth microdilution methods for evaluation of the susceptibility of Aspergillus fumigatus to posaconazole” (2009):
In brackets after ≈: the same amount, converted by molar mass.

Columns and labels:
Assay type in all cases: functional
[1] = tested on: Aspergillus fumigatus; test: Antimicrobial activity against Aspergillus fumigatus isolate 44 by oxygen consumption method
[2] = tested on: Aspergillus fumigatus; test: Antimicrobial activity against Aspergillus fumigatus isolate 45 by oxygen consumption method
[3] = tested on: Aspergillus fumigatus; test: Antimicrobial activity against Aspergillus fumigatus isolate 48 by oxygen consumption method
[4] = tested on: Aspergillus fumigatus; test: Antimicrobial activity against Aspergillus fumigatus isolate 49 by oxygen consumption method
[5] = tested on: Aspergillus fumigatus; test: Antimicrobial activity against Aspergillus fumigatus isolate 4 after 24 hrs by Etest; conditions: isolate 4, 24 h
How it was run: (§1)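 Posaconazole Etest strips on RPMI 1640 agar with 2% glucose, pH 7.0, run per the strip maker's instructions. Incubated at 35°C. MIC read at 24 h and at 48 h, matching the time in each line.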

[6] = tested on: Aspergillus fumigatus; test: Antimicrobial activity against Aspergillus fumigatus isolate 12 after 24 hrs by Etest; conditions: isolate 12, 24 h
How it was run: (§2)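 Posaconazole Etest strips placed on RPMI 1640 agar with 2% glucose, pH 7.0, and run per the strip maker's instructions. Incubation at 35°C, with the MIC read at 24 h and at 48 h.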

[7] = tested on: Aspergillus fumigatus; test: Antimicrobial activity against Aspergillus fumigatus isolate 13 after 24 hrs by Etest; conditions: isolate 13, 24 h; how it was run: as §2
[8] = tested on: Aspergillus fumigatus; test: Antimicrobial activity against Aspergillus fumigatus isolate 16 after 24 hrs by Etest; conditions: isolate 16, 24 h; how it was run: as §2
[9] = tested on: Aspergillus fumigatus; test: Antimicrobial activity against Aspergillus fumigatus isolate 21 after 24 hrs by Etest; conditions: isolate 21, 24 h
How it was run: (§3)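 Etest strips on RPMI 1640 agar with 2% glucose, pH 7.0, run per manufacturer's instructions. Incubated at 35°C; MIC read at 24 h.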

[10] = tested on: Aspergillus fumigatus; test: Antimicrobial activity against Aspergillus fumigatus isolate 23 after 24 hrs by Etest; conditions: isolate 23, 24 h; how it was run: as §3
[11] = tested on: Aspergillus fumigatus; test: Antimicrobial activity against Aspergillus fumigatus isolate 24 after 24 hrs by Etest; conditions: isolate 24, 24 h; how it was run: as §3
[12] = tested on: Aspergillus fumigatus; test: Antimicrobial activity against Aspergillus fumigatus isolate 25 after 24 hrs by Etest; conditions: isolate 25, 24 h; how it was run: as §3
[13] = tested on: Aspergillus fumigatus; test: Antimicrobial activity against Aspergillus fumigatus isolate 27 after 24 hrs by Etest; conditions: isolate 27, 24 h; how it was run: as §3
[14] = tested on: Aspergillus fumigatus; test: Antimicrobial activity against Aspergillus fumigatus isolate 28 after 24 hrs by Etest; conditions: isolate 28, 24 h; how it was run: as §3
[15] = tested on: Aspergillus fumigatus; test: Antimicrobial activity against Aspergillus fumigatus isolate 31 after 24 hrs by Etest; conditions: isolate 31, 24 h; how it was run: as §3
[16] = tested on: Aspergillus fumigatus; test: Antimicrobial activity against Aspergillus fumigatus isolate 33 after 24 hrs by Etest; conditions: isolate 33, 24 h; how it was run: as §1
[17] = tested on: Aspergillus fumigatus; test: Antimicrobial activity against Aspergillus fumigatus isolate 42 after 24 hrs by Etest; conditions: isolate 42, 24 h; how it was run: as §1
[18] = tested on: Aspergillus fumigatus; test: Antimicrobial activity against Aspergillus fumigatus isolate 47 after 24 hrs by Etest; conditions: isolate 47, 24 h
[19] = tested on: Aspergillus fumigatus; test: Antimicrobial activity against Aspergillus fumigatus isolate 6 after 48 hrs by Etest; conditions: isolate 6, 48 h
[20] = tested on: Aspergillus fumigatus; test: Antimicrobial activity against Aspergillus fumigatus isolate 17 after 48 hrs by Etest; conditions: isolate 17, 48 h; how it was run: as §2
[21] = tested on: Aspergillus fumigatus; test: Antimicrobial activity against Aspergillus fumigatus isolate 19 after 48 hrs by Etest; conditions: isolate 19, 48 h; how it was run: as §2
[22] = tested on: Aspergillus fumigatus; test: Antimicrobial activity against Aspergillus fumigatus isolate 27 after 48 hrs by Etest; conditions: isolate 27, 48 h
How it was run: (§4)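 Etest strips on RPMI 1640 agar with 2% glucose, pH 7.0, run per manufacturer's instructions. Incubated at 35°C; MIC read at 48 h.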

[23] = tested on: Aspergillus fumigatus; test: Antimicrobial activity against Aspergillus fumigatus isolate 30 after 48 hrs by Etest; conditions: isolate 30, 48 h; how it was run: as §4
[24] = tested on: Aspergillus fumigatus; test: Antimicrobial activity against Aspergillus fumigatus isolate 31 after 48 hrs by Etest; conditions: isolate 31, 48 h; how it was run: as §4
[25] = tested on: Aspergillus fumigatus; test: Antimicrobial activity against Aspergillus fumigatus isolate 35 after 48 hrs by Etest; conditions: isolate 35, 48 h; how it was run: as §1
[26] = tested on: Aspergillus fumigatus; test: Antimicrobial activity against Aspergillus fumigatus isolate 46 after 48 hrs by Etest; conditions: isolate 46, 48 h
[27] = tested on: Aspergillus fumigatus; test: Antimicrobial activity against Aspergillus fumigatus isolate 48 after 48 hrs by Etest; conditions: isolate 48, 48 h
[28] = tested on: Aspergillus fumigatus; test: Antimicrobial activity against Aspergillus fumigatus isolate 3 by oxygen consumption method
How it was run: (§5)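 Conidial suspension in RPMI 1640 broth, 1.5 ml, with two drug concentrations (0.25 and 2 μg/ml). Tubes agitated 12 h at 37°C in a biological oxygen monitor. Available oxygen monitored continuously and quantified to assign the MIC.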

[29] = tested on: Aspergillus fumigatus; test: Antimicrobial activity against Aspergillus fumigatus isolate 4 by oxygen consumption method
How it was run: (§6)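 Conidial suspension in RPMI 1640 broth, tested at two posaconazole levels (0.25 and 2 μg/ml). Agitated for 12 h at 37°C in a biological oxygen monitor. MIC derived from continuous monitoring and quantification of the available oxygen.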

[30] = tested on: Aspergillus fumigatus; test: Antimicrobial activity against Aspergillus fumigatus isolate 14 by oxygen consumption method
How it was run: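 Conidial suspension in RPMI 1640 broth with posaconazole at 0.25 and 2 μg/ml. Tubes agitated 12 h at 37°C in a biological oxygen monitor. Available oxygen was monitored continuously, and the MIC was assigned from the oxygen quantification.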

[31] = tested on: Aspergillus fumigatus; test: Antimicrobial activity against Aspergillus fumigatus isolate 26 by oxygen consumption method; how it was run: as §5
[32] = tested on: Aspergillus fumigatus; test: Antimicrobial activity against Aspergillus fumigatus isolate 30 by oxygen consumption method; how it was run: as §5
[33] = tested on: Aspergillus fumigatus; test: Antimicrobial activity against Aspergillus fumigatus isolate 41 by oxygen consumption method; how it was run: as §6
[34] = tested on: Aspergillus fumigatus; test: Antimicrobial activity against Aspergillus fumigatus isolate 3 by CLSI M38-A2 broth microdilution method
How it was run: (§7)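 Reference broth microdilution per CLSI M38-A2. MIC read as absence of visible growth at 48 h. C. parapsilosis ATCC 22019 and C. krusei ATCC 6258 QC strains run in each test session.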

[35] = tested on: Aspergillus fumigatus; test: Antimicrobial activity against Aspergillus fumigatus isolate 8 by CLSI M38-A2 broth microdilution method
[36] = tested on: Aspergillus fumigatus; test: Antimicrobial activity against Aspergillus fumigatus isolate 9 by CLSI M38-A2 broth microdilution method
[37] = tested on: Aspergillus fumigatus; test: Antimicrobial activity against Aspergillus fumigatus isolate 17 by CLSI M38-A2 broth microdilution method
How it was run: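 Posaconazole broth microdilution follows CLSI M38-A2. The MIC is the lowest concentration with no visible growth at 48 h. Candida parapsilosis ATCC 22019 and Candida krusei ATCC 6258 were included as QC strains in every run.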

[38] = tested on: Aspergillus fumigatus; test: Antimicrobial activity against Aspergillus fumigatus isolate 21 by CLSI M38-A2 broth microdilution method; how it was run: as §7
[39] = tested on: Aspergillus fumigatus; test: Antimicrobial activity against Aspergillus fumigatus isolate 22 by CLSI M38-A2 broth microdilution method; how it was run: as §7
[40] = tested on: Aspergillus fumigatus; test: Antimicrobial activity against Aspergillus fumigatus isolate 28 by CLSI M38-A2 broth microdilution method; how it was run: as §7
[41] = tested on: Aspergillus fumigatus; test: Antimicrobial activity against Aspergillus fumigatus isolate 29 by CLSI M38-A2 broth microdilution method; how it was run: as §7
[42] = tested on: Aspergillus fumigatus; test: Antimicrobial activity against Aspergillus fumigatus isolate 33 by CLSI M38-A2 broth microdilution method
How it was run: (§8)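 CLSI M38-A2 broth microdilution with posaconazole. MIC taken as the lowest concentration with no visible growth at 48 h. C. parapsilosis ATCC 22019 and C. krusei ATCC 6258 were included as QC strains in every run.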

[43] = tested on: Aspergillus fumigatus; test: Antimicrobial activity against Aspergillus fumigatus isolate 36 by CLSI M38-A2 broth microdilution method; how it was run: as §8
[44] = tested on: Aspergillus fumigatus; test: Antimicrobial activity against Aspergillus fumigatus isolate 38 by CLSI M38-A2 broth microdilution method; how it was run: as §8

CC[C@@H]([C@H](C)O)n1ncn(-c2ccc(N3CCN(c4ccc(OC[C@@H]5CO[C@@](Cn6cncn6)(c6ccc(F)cc6F)C5)cc4)CC3)cc2)c1=O [POSACONAZOLE] was tested, and the MIC [1] was at most 0.25 µg/mL, the MIC [2] was at least 0.5 µg/mL and the MIC [3] was at most 0.25 µg/mL. For the same compound, the MIC [4] was at least 0.5 µg/mL, the MIC [5] was 0.125 µg/mL (≈ 0.178 µM) and the MIC [6] was 0.25 µg/mL (≈ 0.357 µM). For the same compound, the MIC [7] was 0.25 µg/mL (≈ 0.357 µM), the MIC [8] was 0.125 µg/mL (≈ 0.178 µM) and the MIC [9] was 0.25 µg/mL (≈ 0.357 µM). The MIC [10] was 0.25 µg/mL (≈ 0.357 µM), the MIC [11] was 0.125 µg/mL (≈ 0.178 µM) and the MIC [12] was 0.25 µg/mL (≈ 0.357 µM). It also gave an MIC [13] of 0.125 µg/mL (≈ 0.178 µM), an MIC [14] of 0.25 µg/mL (≈ 0.357 µM) and an MIC [15] of 0.06 µg/mL (≈ 0.0856 µM). It also gave an MIC [16] of 0.25 µg/mL (≈ 0.357 µM), an MIC [17] of 0.06 µg/mL (≈ 0.0856 µM) and an MIC [18] of at most 0.03 µg/mL. The MIC [19] was 4 µg/mL (≈ 5.71 µM), the MIC [20] was 0.25 µg/mL (≈ 0.357 µM) and the MIC [21] was 0.25 µg/mL (≈ 0.357 µM). The MIC [22] was 0.25 µg/mL (≈ 0.357 µM), the MIC [23] was 0.5 µg/mL (≈ 0.713 µM) and the MIC [24] was 0.125 µg/mL (≈ 0.178 µM). The MIC [25] was 0.25 µg/mL (≈ 0.357 µM), the MIC [26] was 0.125 µg/mL (≈ 0.178 µM) and the MIC [27] was at most 0.03 µg/mL. For the same compound, the MIC [28] was at least 0.5 µg/mL, the MIC [29] was at least 0.5 µg/mL and the MIC [30] was at most 0.25 µg/mL. The MIC [31] was at least 0.5 µg/mL, the MIC [32] was at most 0.25 µg/mL and the MIC [33] was at most 0.25 µg/mL. For the same compound, the MIC [34] was 1 µg/mL (≈ 1.43 µM), the MIC [35] was 0.125 µg/mL (≈ 0.178 µM) and the MIC [36] was 0.25 µg/mL (≈ 0.357 µM). It also gave an MIC [37] of 0.125 µg/mL (≈ 0.178 µM), an MIC [38] of 0.125 µg/mL (≈ 0.178 µM) and an MIC [39] of 0.125 µg/mL (≈ 0.178 µM). For the same compound, the MIC [40] was 0.25 µg/mL (≈ 0.357 µM), the MIC [41] was 0.125 µg/mL (≈ 0.178 µM) and the MIC [42] was 0.125 µg/mL (≈ 0.178 µM). The MIC [43] was 0.125 µg/mL (≈ 0.178 µM) and the MIC [44] was 0.125 µg/mL (≈ 0.178 µM).
